Measurements published in ChEMBL document CHEMBL1126204, “Nucleic acid related compounds. 74. Synthesis and biological activity of 2'(and 3')-deoxy-2'(and 3')-methylenenucleoside analogues that function as mechanism-based inhibitors of S-adenosyl-L-homocysteine hydrolase and/or ribonucleotide reductase” (J Med Chem, 1992).

Assays:
MT4 = assay: In vitro inhibition of MT-4 (Human T-lymphocyte) cell proliferation.; assay type: functional, cell-based
Method in brief: (§1)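 Human Molt/4F, MT-4, and Raji cells (wild-type, TK⁻ or dCK⁻) in RPMI-1640 with 10% inactivated FCS, 2 mM L-glutamine and 0.075% NaHCO₃, seeded at 7.5 × 10⁵ cells/mL with compound (0.001–500 µM). Incubated 3 days at 37 °C in humidified CO₂; viable cells counted by Coulter counter. IC₅₀ = 50% reduction in viable cells; means of 2–4 independent experiments.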

[1] = In vitro inhibition of FM3A (murine carcinoma) cell proliferation.; assay type: functional; settings: Mus musculus
Method in brief: (§2)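 Murine FM3A or L1210 cells in Eagle's MEM with 10% inactivated FCS, 2 mM L-glutamine and 0.075% NaHCO₃, seeded at 5 × 10⁵ cells/mL with compound (0.001–500 µM). After 2 days at 37 °C in humidified CO₂, viable cells were counted with a Coulter counter. IC₅₀ = 50% fewer viable cells; mean of 2–4 experiments.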

L1210 [2] = assay: In vitro inhibition of L1210 (murine leukemia) cell proliferation.; assay type: functional, cell-based; settings: Mus musculus; method in brief: as §2
[3] = In vitro inhibition of Molt/4f (Human T-lymphoblast) cell proliferation.; assay type: functional; method in brief: as §1
L1210 [4] = assay: Concentration required to inhibit the proliferation of L1210 murine leukemia cell line by 50% in presence of exogenous nucleoside dCyd (500 ug/mL).; assay type: functional, cell-based; settings: Mus musculus
Method in brief: (§3)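 L1210 murine leukemia cells in Eagle's MEM with 10% inactivated fetal calf serum, 2 mM L-glutamine and 0.075% NaHCO₃. 5 × 10⁵ cells/mL were exposed to test compound (0.001–500 µM) together with the stated exogenous nucleoside at subtoxic level. Incubated 2 days at 37 °C in humidified CO₂. Viable cells were counted by Coulter counter. IC₅₀ = 50% reduction in viable cell number; mean of 2–4 independent experiments.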

L1210 [5] = assay: Concentration required to inhibit the proliferation of L1210 murine leukemia cell line by 50% in presence of exogenous nucleoside (d)Thd (5 ug/mL).; assay type: functional, cell-based; settings: Mus musculus; method in brief: as §3
L1210 [6] = assay: Concentration required to inhibit the proliferation of L1210 murine leukemia cell line by 50% in presence of exogenous nucleoside dUrd (125 ug/mL).; assay type: functional, cell-based; settings: Mus musculus; method in brief: as §3
L1210 [7] = assay: Antitumor activity in mice bearing L1210 murine leukemia cell line at a dose of 100 mg/kg/day.; assay type: functional, Mus musculus
Method in brief: (§4)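 DBA/2 mice (20 g) inoculated ip with 10⁶ L1210 leukemia cells; test agent given ip once daily for 5 successive days beginning 1 day after inoculation, dissolved in Eagle's MEM containing 2.5% Tween (250 μL injection). Untreated tumor-bearing controls; read-out mean survival time in days, 7–15 mice per group.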

Raji [8] = assay: Inhibition of human tumor B-lymphoblast Raji/dCK-(dcyd kinase deficient) cell proliferation; assay type: functional, cell-based; method in brief: as §1
Homo sapiens [9] = species: Homo sapiens; assay: Concentration required to inhibit the proliferation of human T-lymphocyte CEM/o cells by 50%; assay type: functional
Method in brief: (§5)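 Wild-type CEM and kinase-deficient sublines (AK⁻, dCK⁻, AK⁻/dCK⁻) grown in RPMI-1640 with 10% inactivated FCS, 2 mM L-glutamine and 0.075% NaHCO₃. Cells were exposed to compound at 0.001–500 µM for 3 days at 37 °C in humidified CO₂. Viable cells counted by Coulter counter; IC₅₀ = 50% reduction in viable cells. Mean of 2–4 independent experiments.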

L1210 [10] = assay: Antitumor activity in mice bearing L1210 murine leukemia cell line at a dose of 50 mg/kg/day.; assay type: functional, Mus musculus; method in brief: as §4
Homo sapiens [11] = species: Homo sapiens; assay: Concentration required to inhibit the proliferation of human T-lymphocyte CEM/dCK-(dcyd kinase deficient) cells by 50%; assay type: functional; method in brief: as §5
Raji [12] = assay: Inhibition of human tumor B-lymphoblast Raji/O cell proliferation; assay type: functional, cell-based; method in brief: as §1
Raji [13] = assay: Inhibition of human tumor B-lymphoblast Raji/TK-(thymidine kinase deficient) cell proliferation; assay type: functional, cell-based; method in brief: as §1
[14] = Concentration required to inhibit the proliferation of human T-lymphocyte CEM/dCK-(dCyd kinase deficient) cells by 50%; assay type: functional; method in brief: as §5
[15] = Concentration required to inhibit the proliferation of human T-lymphocyte CEM/AK-/dCK-(Ado and dCyd kinase deficient) cells by 50%; assay type: functional; method in brief: as §5
CEM (Homo sapiens) [16] = assay: Concentration required to inhibit the proliferation of human T-lymphocyte CEM/o cells by 50%
[17] = Concentration required to inhibit the proliferation of human T-lymphocyte CEM/AK-(Ado kinase deficient) cells by 50%; assay type: functional; method in brief: as §5
CEM (Homo sapiens) [18] = assay: Concentration required to inhibit the proliferation of human T-lymphocyte CEM/o cells by 50%; remark: listed apart in the source

| IC50 (L1210 [2]) | Compound | IC50 (MT4) | IC50 [1] | IC50 [3] | other results |
| --- | --- | --- | --- | --- | --- |
| 207 µM | C=C1[C@@H](O)[C@H](n2cnc3c(S)nc(N)nc32)O[C@@H]1CO | 12 µM | 495 µM | 276 µM |  |
| > 200 µM | C=C1[C@@H](O)[C@H](n2cnc3c(O)ncnc32)O[C@@H]1CO | > 200 µM | > 200 µM | > 200 µM |  |
| > 200 µM | C=C1[C@@H](O)[C@H](n2cnc3c(O)nc(N)nc32)O[C@@H]1CO | > 200 µM | > 200 µM | > 200 µM | IC50 [14]: > 500 µM; IC50 [15]: > 500 µM; IC50 (CEM (Homo sapiens) [16]): > 500 µM; IC50 [17]: > 500 µM |
| > 200 µM | C=C1[C@@H](O)[C@H](n2cnc3c(N)nc(N)nc32)O[C@@H]1CO | > 200 µM | > 200 µM | > 200 µM | IC50 [14]: > 500 µM; IC50 (CEM (Homo sapiens) [18]): > 500 µM; IC50 [15]: > 500 µM; IC50 [17]: > 500 µM |

Further lines, the compound ahead of its results:

| Compound | IC50 (L1210 [2]) | IC50 (MT4) | IC50 [1] | IC50 [3] | other results |
| --- | --- | --- | --- | --- | --- |
| C=C1[C@@H](O)[C@H](n2cnc3c(N(C)C)nc(N)nc32)O[C@@H]1CO | > 500 µM | > 500 µM | > 500 µM | > 500 µM |  |
| C=C1[C@H](n2ccc(=O)[nH]c2=O)O[C@H](CO)[C@H]1O | > 500 µM | > 500 µM | > 500 µM | > 500 µM |  |
| C=C1C(n2ccc(N)nc2=O)O[C@H](CO)[C@@H]1O (some centres not stated) | 2 µM | 0.19 µM | 11 µM | 0.11 µM | IC50 (L1210 [4]): 475 µM; IC50 (L1210 [5]): 1.18 µM; IC50 (L1210 [6]): 1.47 µM; Mean survival time (L1210 [7]): 15.6 days; IC50 (Raji [8]): 31 µM; IC50 (Homo sapiens [9]): 0.046 µM; Mean survival time (L1210 [10]): 12 days; IC50 (Homo sapiens [11]): 60 µM; IC50 (Raji [12]): 0.025 µM; IC50 (Raji [13]): 0.035 µM |
| C=C1[C@@H](O)[C@H](n2ccc(=O)[nH]c2=O)O[C@@H]1CO | > 500 µM | 450 µM | > 500 µM | > 500 µM |  |
| C=C1[C@H](n2cnc3c(SC)nc(N)nc32)O[C@H](CO)[C@H]1O | > 500 µM | > 500 µM | > 500 µM | > 500 µM |  |
| C=C1[C@H](n2cnc3c(N)ncnc32)O[C@H](CO)[C@H]1O | 65 µM | 131 µM | 232 µM | > 500 µM |  |
| C=C1[C@H](n2cnc3c(S)nc(N)nc32)O[C@H](CO)[C@H]1O | 20 µM | 0.48 µM | 26 µM | 24 µM |  |
